From ChEMBL document CHEMBL1149077, “Synthesis and evaluation of a novel series of pseudo-cinnamic derivatives as antituberculosis agents” (2009) come the findings set out here.

Values after ≈ are worked out from the molar mass of the structure shown.

The test system of the assay is Mycobacterium tuberculosis. Kind of assay: Antitubercular activity against Mycobacterium tuberculosis H37Rv after 6 days by MTT reduction assay. The assay is classed as functional. As to conditions: 144 h. In outline: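 Strain H37Rv tested in 7H9 broth across serial twofold compound dilutions, bacilli added to each well. Incubated 6 days, then MTT (1 mg/mL) added for one further day. Formazan solubilized and absorbance read at 570 nm. MIC taken as lowest concentration inhibiting growth, with untreated bacilli serving as growth control.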
(In general: Tetrazolium assays rely on reduction of a dye to a coloured formazan, in cell work by metabolically active cells.)
Usually MIC stands for the lowest concentration that inhibits growth of the organism. In the case of `O=C(/C=C/c1ccc(O)cc1)Sc1ccccc1`, the minimal inhibitory concentration (MIC) came to 8 µg/mL (≈ 31.2 µM).
The figure for `CC(=O)NCCSC(=O)/C=C/c1ccc(OC/C=C(\C)CCC=C(C)C)cc1` is 0.6 µg/mL (≈ 1.49 µM).
In the case of `CC(C)=CCC/C(C)=C/COc1ccc(/C=C/C(=O)NCCc2c[nH]c3ccccc23)cc1`, the minimum inhibitory concentration (MIC) was found to be 32 µg/mL (≈ 72.3 µM).
In turn, `CC(=O)NCCSC(=O)/C=C/c1ccc(O)cc1` showed an MIC of 63 µg/mL (≈ 237 µM).
Take `CC(=O)NCCSC(=O)/C=C/c1ccc(OCC=C(C)C)cc1`: the minimal inhibitory concentration (MIC) amounted to 32 µg/mL (≈ 96 µM).
Turning to `CC(=O)NCCNC(=O)/C=C/c1ccc(OC/C=C(\C)CCC=C(C)C)cc1`, the lowest concentration to inhibit growth (MIC) was 0.1 µg/mL (≈ 0.26 µM).
Consider `CC(=O)NCCNC(=O)/C=C/c1ccc(OCC=C(C)C)cc1`, for which the MIC worked out at 63 µg/mL (≈ 199 µM).
For `CC(=O)NCCSC(=O)/C=C/c1ccc(OC/C=C(/C)CC/C=C(/C)CCC=C(C)C)cc1` the value was 0.6 µg/mL (≈ 1.28 µM); for `COc1ccc(/C=C/C(=O)Nc2ccccn2)cc1`, 63 µg/mL (≈ 248 µM); for `COc1cc(/C=C/C(=O)NCCc2c[nH]c3ccccc23)ccc1O`, 8 µg/mL (≈ 23.8 µM).
The figure for `COc1ccc(/C=C/C(=O)NCCc2c[nH]c3ccccc23)cc1` is 500 µg/mL (≈ 1560 µM).
In the case of `COc1cc(/C=C/C(=O)SCCNC(C)=O)cc(OC)c1O`, the minimum inhibitory concentration (MIC) was 125 µg/mL (≈ 384 µM). Against the preceding compound, the MIC is about 4-fold lower.
For `COc1ccc(/C=C/C(=O)NCCNC(C)=O)cc1` the value was greater than 500 µg/mL; for `COc1ccc(/C=C/C(=O)SCCNC(C)=O)cc1`, 63 µg/mL (≈ 226 µM).
The compound `CC(C)=CCOc1ccc(/C=C/C(=O)Nc2ccccn2)cc1` gave an MIC of 16 µg/mL (≈ 51.9 µM).
For the compound `CC(C)=CCC/C(C)=C/COc1ccc(/C=C/C(=O)Nc2ccccn2)cc1`, the MIC was 1 µg/mL (≈ 2.66 µM).
In the case of `COc1cc(/C=C/C(=O)SCCNC(C)=O)ccc1O`, inhibition of growth (MIC) required 125 µg/mL (≈ 423 µM).
The figure for `CC(C)=CCOc1ccc(/C=C/C(=O)NCCc2c[nH]c3ccccc23)cc1` is 63 µg/mL (≈ 168 µM); for `COc1ccc(/C=C/C(=O)Nc2ccccn2)cc1OC` it is 125 µg/mL (≈ 440 µM).
The figure for `COc1cc(/C=C/C(=O)Sc2ccccc2)ccc1O` is 8 µg/mL (≈ 27.9 µM).
